Activity calls are given as the source filed them. The calls are words filed in the database; no cut-off is given here.
Columns and labels:
[1] = biological target: T1, Muscarinic acetylcholine receptor M1 (Homo sapiens, UniProt P11229); assay: Displacement of [3H]NMS from EGFP-fused human M1 receptor N-terminal truncated at 17 residues expressed in HEK293 cells after 22 hrs by liquid scintillation counting; assay type: cell-based
T1 sequence (P11229 whole entry): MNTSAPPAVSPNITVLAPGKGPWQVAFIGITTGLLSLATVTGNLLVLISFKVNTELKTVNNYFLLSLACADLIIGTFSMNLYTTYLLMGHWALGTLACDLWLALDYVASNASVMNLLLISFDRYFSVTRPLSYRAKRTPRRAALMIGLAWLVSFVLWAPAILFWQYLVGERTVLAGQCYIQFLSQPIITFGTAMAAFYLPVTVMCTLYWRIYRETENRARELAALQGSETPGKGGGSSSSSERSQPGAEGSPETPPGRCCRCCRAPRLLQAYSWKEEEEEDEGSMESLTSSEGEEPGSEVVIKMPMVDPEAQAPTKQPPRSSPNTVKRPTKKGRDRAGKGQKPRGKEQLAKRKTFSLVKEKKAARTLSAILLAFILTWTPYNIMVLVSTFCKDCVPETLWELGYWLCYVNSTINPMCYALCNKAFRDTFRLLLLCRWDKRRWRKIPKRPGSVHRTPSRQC

[2] = biological target: T2, Muscarinic acetylcholine receptor M1 (Homo sapiens) (UniProt P11229); assay: Allosteric modulation of EGFP-fused human M1 receptor N-terminal truncated at 17 residues expressed in HEK293 cells after 4 hrs by FRET assay in presence of para-LRB-AC42; assay type: cell-based
T2 sequence (whole entry): T1 sequence (P11229 whole entry)
Procedure, shortened: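 EGFP emission was read at 510 nm with excitation at 470 nm. Specific signal was the difference from 20 μM atropine. Kx and α came from an allosteric model fit, with three or more independent runs done in duplicate.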

[3] = biological target: T2, Muscarinic acetylcholine receptor M1 (Homo sapiens); assay: Partial agonist activity at EGFP-fused human M1 receptor N-terminal truncated at 17 residues expressed in HEK293 cells assessed as inhibition of carbachol induced calcium response at 1 uM by fluorescence assay relative to control; assay type: functional, cell-based
[4] = biological target: T2, Muscarinic acetylcholine receptor M1 (Homo sapiens); details: HEK293
[5] = biological target: T1, Muscarinic acetylcholine receptor M1; assay type: cell-based, HEK293
[6] = biological target: T2, Muscarinic acetylcholine receptor M1 (Homo sapiens); assay: Partial agonist activity at EGFP-fused human M1 receptor N-terminal truncated at 17 residues expressed in HEK293 cells assessed as inhibition of carbachol induced calcium response at […] by fluorescence assay; assay type: functional, cell-based
[7] = biological target: T1, Muscarinic acetylcholine receptor M1; assay: (§1) Antagonist activity at EGFP-fused human M1 receptor N-terminal truncated at 17 residues expressed in HEK293 cells assessed as inhibition of carbachol induced calcium response by fluorescence assay; assay type: functional, cell-based
[8] = biological target: T2, Muscarinic acetylcholine receptor M1 (Homo sapiens); assay: as §1; assay type: functional, cell-based
[9] = biological target: T2, Muscarinic acetylcholine receptor M1 (Homo sapiens); assay: Binding affinity to EGFP-fused human M1 receptor N-terminal truncated at 17 residues expressed in HEK293 cells assessed as maximal amplitude after 4 hrs by FRET assay; assay type: cell-based
Procedure, shortened: (§2)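 EGFP emission was read at 510 nm; specific binding is atropine-sensitive fluorescence extinction. Kd, maximal FRET amplitude and Ki/Kx/α come from Hill or competitive/allosteric fits, mean ± SE, n≥3.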

[10] = biological target: T1, Muscarinic acetylcholine receptor M1; assay: Binding affinity to EGFP-fused human M1 receptor N-terminal truncated at 17 residues expressed in HEK293 cells after 4 hrs by FRET assay; assay type: cell-based; procedure, shortened: as §2
[11] = biological target: T1, Muscarinic acetylcholine receptor M1; assay: Displacement of [3H]NMS from EGFP-fused human M1 receptor N-terminal truncated at 17 residues expressed in HEK293 cells assessed as reduction of [3H]NMS dissociation rate after 22 hrs by liquid scintillation counting; assay type: cell-based
[12] = biological target: Muscarinic acetylcholine receptor M3 (Homo sapiens) (UniProt P20309); assay: Antagonist activity at human M3 receptor in HEK293 cells assessed as inhibition of 20 uM carbachol induced calcium response at 10 uM by fluorescence assay; assay type: functional, cell-based
Muscarinic acetylcholine receptor M3 (Homo sapiens), sequence (P20309 whole entry, looked up): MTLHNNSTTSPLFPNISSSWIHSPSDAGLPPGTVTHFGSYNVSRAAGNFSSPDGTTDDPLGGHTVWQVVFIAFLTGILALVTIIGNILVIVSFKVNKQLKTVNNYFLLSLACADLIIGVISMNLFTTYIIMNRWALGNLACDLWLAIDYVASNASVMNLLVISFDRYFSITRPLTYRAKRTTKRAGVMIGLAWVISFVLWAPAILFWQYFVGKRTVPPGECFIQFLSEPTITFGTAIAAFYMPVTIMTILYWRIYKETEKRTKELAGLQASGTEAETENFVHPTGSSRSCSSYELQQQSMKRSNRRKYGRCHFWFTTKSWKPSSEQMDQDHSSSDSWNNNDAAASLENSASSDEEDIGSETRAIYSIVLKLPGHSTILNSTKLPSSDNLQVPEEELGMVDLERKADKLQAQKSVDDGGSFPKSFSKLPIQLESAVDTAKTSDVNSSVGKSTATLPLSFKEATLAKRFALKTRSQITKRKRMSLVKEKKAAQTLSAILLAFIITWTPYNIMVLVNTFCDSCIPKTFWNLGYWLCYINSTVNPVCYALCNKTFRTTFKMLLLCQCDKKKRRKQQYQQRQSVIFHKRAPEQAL
Procedure, shortened: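 Nontransfected HEK cells (endogenous M3) loaded with 5 μM Indo-1 AM, 45 min, 37 °C, trypsin/EDTA harvested, suspended at 10⁶ cells/mL in Hepes buffer with 1 mg/mL BSA. Calcium read at 37 °C as 400 nm emission (338 nm excitation), peak normalized to 20 μM digitonin maximum.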

[13] = biological target: T1, Muscarinic acetylcholine receptor M1; assay: Partial agonist activity at EGFP-fused human M1 receptor N-terminal truncated at 11 residues expressed in HEK293 cells assessed as induction of calcium response by fluorescence assay; assay type: functional, cell-based
Procedure, shortened: (§3)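 Stably transfected HEK293 cells (hygromycin-selected) were loaded with 5 μM Indo-1 AM for 45 min at 37 °C, then suspended at 10⁶ cells/mL in Hepes buffer with BSA. […] EC50 and Emax are mean ± SD of two determinations.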

[14] = biological target: T1, Muscarinic acetylcholine receptor M1; assay: Partial agonist activity at EGFP-fused human M1 receptor N-terminal truncated at 17 residues expressed in HEK293 cells assessed as induction of calcium response by fluorescence assay; assay type: functional, cell-based; procedure, shortened: as §3
[15] = biological target: T2, Muscarinic acetylcholine receptor M1 (Homo sapiens); details: HEK293, 10 uM
[16] = biological target: T2, Muscarinic acetylcholine receptor M1 (Homo sapiens); details: HEK293, 10 uM; remark: listed apart in the source
[17] = biological target: T1, Muscarinic acetylcholine receptor M1; assay: Partial agonist activity at EGFP-fused human full length M1 receptor expressed in HEK293 cells assessed as induction of calcium response by fluorescence assay; assay type: functional, cell-based; procedure, shortened: as §3
[18] = biological target: T1, Muscarinic acetylcholine receptor M1; assay: Partial agonist activity at human full length M1 receptor expressed in HEK293 cells assessed as induction of calcium response by fluorescence assay; assay type: functional, cell-based; procedure, shortened: as §3
[19] = biological target: T2, Muscarinic acetylcholine receptor M1 (Homo sapiens); details: HEK293, 200 nM

Clc1ccc2c(c1)N=C(N1CCNCC1)c1ccccc1N2 [N-DESMETHYLCLOZAPINE]
Ki [1]: 0.0603 µM | pKx [2]: 6.92

CCN(CC)c1ccc2c(-c3ccc(S(=O)(=O)[O-])cc3S(=O)(=O)NCCCCCC3CCN(CCCC(=O)c4ccccc4C)CC3)c3ccc(=[N+](CC)CC)cc-3oc2c1
Emax [3]: 20%

COc1cc2c(cc1OC)[C@@]13CCN4CC5=CCO[C@H]6CC(=O)N2[C@H]1[C@H]6[C@H]5C[C@H]43 [BRUCINE]
pKx [4]: 4.59 | Ki [5]: 44700 nM

C#C[C@]1(O)CC[C@H]2[C@@H]3CC[C@H]4Cc5nc6nc7ccccc7n6cc5C[C@]4(C)[C@H]3CC[C@@]21C
pKx [2]: 5.03

CCN(CC)c1ccc2c(-c3ccc(S(=O)(=O)O)cc3S(=O)(=O)[O-])c3ccc(=[N+](CC)CC)cc-3oc2c1
Ki [1]: > 1000 µM | Activity [6]: inactive

CCN(CC)c1ccc2c(-c3ccc(S(=O)(=O)NCCCCCC4CCN(CCCC(=O)c5ccccc5C)CC4)cc3S(=O)(=O)[O-])c3ccc(=[N+](CC)CC)cc-3oc2c1
IC50 [7]: 300 nM | inhibition [8]: Dose-dependent effect | Activity [9]: 26.5% | Kd [10]: 794 nM | Ki [1]: 1 µM | EC50 [11]: 25.1 µM | inhibition [12]: inactive

CCCCC1CCN(CCCC(=O)c2ccccc2C)CC1
Ki [1]: 1.74 µM | EC50 [13]: 720 nM | Ki [5]: 891 nM | EC50 [14]: 450 nM | inhibition [15]: inactive | inhibition [16]: inactive | EC50 [17]: 210 nM | EC50 [18]: 740 nM | inhibition [19]: inactive

Cc1ccccc1C(=O)CCCN1CCC(CCCCCN)CC1
IC50 [7]: 3700 nM | inhibition [8]: Dose-dependent effect | Ki [1]: 1.95 µM | Ki [5]: 1290 nM | inhibition [12]: inactive

From ChEMBL document CHEMBL2203158, “Fluorescent derivatives of AC-42 to probe bitopic orthosteric/allosteric binding mechanisms on muscarinic M1 receptors” (J Med Chem, 2012)
